Our source for the cytotoxicity values is ChEMBL document CHEMBL4513216, “Probing the Open Global Health Chemical Diversity Library for Multistage-Active Starting Points for Next-Generation Antimalarials” (ACS Infect Dis, 2020).

This data set in a line: Toxicity liver stage against HepG2, at 10uM. In kind it is cell-based. Also on record: test concentration 10 uM, cell line HepG2-A16-CD81EGFP. Particulars: human, HepG2-A16-CD81EGFP cells; read-out: INHIBITION
A digest of the protocol: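 Uninfected HepG2-A16-CD81EGFP cells, 3 × 10^3 per well, 1536-well, plated on prespotted compound at 10 μM final, parasite-free screening media added to match infected plates; puromycin 10 μM positive, DMSO 0.5% negative; run in parallel with 48 h PbLuc assay at 37 °C, 5% CO2; viability by CellTiter-Glo luminescence, normalized to controls.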

SMILES strings stand for the structures.

Take `O=C(NCC1CCN(C(=O)c2ccoc2)CC1)c1ccccc1Br`: the cytotoxicity at 10 µM was -12.3%.

On to `O=C1CCC(=O)N1CCN1CCN(c2cc(F)ccc2F)CC1`, for which the cytotoxicity at 10 µM was 9.44%.

Take `NC(=O)CC1CCCN(c2cncc(OCc3ccccc3)n2)C1` (configuration not stated): the cytotoxicity at 10 µM came out at 17.7%.

Regarding `Cn1cccc1C(=O)N[C@@H]1CN(Cc2ccsc2)[C@@H]2COC[C@@H]21`, the cytotoxicity at 10 µM was found to be 9.9%.

As for `Cc1cccc(OCc2nnc(SCC3CCCN(C)C3)o2)c1` (configuration not stated), the cytotoxicity at 10 µM was -2.8%.

With `Cc1noc(C)c1CN1C[C@@H](C(=O)O)[C@H](C(C)C)C1`, the cytotoxicity at 10 µM stood at 3.51%.

For the molecule `Cc1csc(N2CCC(CCN3CCCC3=O)CC2)n1`, the cytotoxicity at 10 µM is -5.7%.

As for `O=S(=O)(c1cccs1)N1CCCn2nnc(CN3CCCCC3)c2C1`, the cytotoxicity at 10 µM was -17.5%.

With `CSC(C)(C)CNC(=O)Nc1cccc(-c2nccn2C)c1`, the cytotoxicity at 10 µM was -3.13%.

Turning to `CN1C(=O)c2ccc(NC(=O)CSc3ccc4c(c3)CCC4)cc2C1=O`, the cytotoxicity at 10 µM came to 0.0636%.

For `Cc1cncc(C2CCCN(Cc3cccn3C)C2)n1` (configuration not stated), the cytotoxicity at 10 µM was found to be 8.25%.

`Cc1nnc(CN2C[C@H](NC(=O)CC3CCCC3)[C@@H](C3CC3)C2)s1`: the cytotoxicity at 10 µM was -42.4%.

For `CC(CN1CCOCC1)N(Cc1ccccc1)Cc1ccncc1` (configuration not stated), the cytotoxicity at 10 µM is 5.5%.

Consider `COc1ccc2c(ccn2CCC(=O)NCCC(=O)O)c1`, for which the cytotoxicity at 10 µM is 6.81%.

On to `CC(=O)N(Cc1noc(C)n1)C1CCN(Cc2ccccn2)C1` (configuration not stated), for which the cytotoxicity at 10 µM was -5.82%.

As to `CCn1ncc(C(=O)NCCc2nc(-c3ccc(C)cc3)n[nH]2)c1C`, the cytotoxicity at 10 µM was 8%.

On to `COC(=O)NCC(=O)N1CCC(c2nc3cc(F)ccc3[nH]2)CC1`, for which the cytotoxicity at 10 µM amounted to 3.67%.

With `CC(C)c1nn(C)c(N2CCOCC2)c1CNC(C)c1cccs1` (configuration not stated), the cytotoxicity at 10 µM is -5.06%.

`CCn1nc(C)cc1C(=O)N1C[C@@H]2C[C@@H](c3nnc(C)[nH]3)O[C@@H]2C1`: the cytotoxicity at 10 µM is -1.87%.

Take `CC(C)NC(=O)CN1CCSC2(CCCCC2)C1`: the cytotoxicity at 10 µM is -13.7%.

Regarding `Cn1cc(Br)cc1C(=O)NCC(C)(O)c1ccsc1` (configuration not stated), the cytotoxicity at 10 µM was -49%.

With `CS(=O)(=O)N1CCCc2sc(C(=O)NC3CC3)nc21`, the cytotoxicity at 10 µM is -143%.

For `COc1ccc(F)c(NCc2cnn(C3CCS(=O)(=O)C3)c2)c1` (configuration not stated), the cytotoxicity at 10 µM is 2.65%.

In the case of `O=C(O)c1cccnc1CN(Cc1ccsc1)C1CC1`, the cytotoxicity at 10 µM came to 3.7%.

Take `O=S(=O)(N1CCCCCC1)N1CCCN(CC2CCCO2)CC1` (configuration not stated): the cytotoxicity at 10 µM is 0.863%.

Regarding `N#Cc1cccnc1OC1CCN(C(=O)NCc2ccccc2)CC1`, the cytotoxicity at 10 µM worked out at 1.38%.

With `O=C(Nc1cccnc1N1CCSCC1)c1ccc2c(c1)CCC2`, the cytotoxicity at 10 µM is -2.03%.

Regarding `CCc1nc(CN2CCCC(N(C)CCn3cccn3)C2)no1` (configuration not stated), the cytotoxicity at 10 µM is -11.5%.

As for `CC(C)c1nc2c(n1C)CCN(Cc1nc(-c3ccsc3)no1)C2`, the cytotoxicity at 10 µM is -6.46%.

For the molecule `CCNC(=O)C1CCN(Cc2csc(-c3ccc(C)o3)n2)CC1`, the cytotoxicity at 10 µM came out at 6.26%.

Take `CC(O)CN1CCC(CN(C)CCC(=O)NC2CCCCC2)CC1` (configuration not stated): the cytotoxicity at 10 µM was found to be 4.11%.

`Cc1ccc2nc(C)cc(C(=O)N[C@H]3COC[C@@H]3N3CCOCC3)c2c1`: the cytotoxicity at 10 µM was -42.2%.

For the molecule `COCC(=O)N1CCC2(CC1)CN(c1ccsc1)C(=O)CO2`, the cytotoxicity at 10 µM is -75.6%.

For `CC(C)(C)S(=O)(=O)c1ccc(N2CCC(n3ccnc3)CC2)cn1`, the cytotoxicity at 10 µM was -6.62%.

Take `Cc1ccc(=O)n(CC2(O)CCN(Cc3ccoc3)CC2)n1`: the cytotoxicity at 10 µM is -24.2%.

On to `NC1CCC(n2cc(C(=O)NC3COc4ccccc43)nn2)CC1` (configuration not stated), for which the cytotoxicity at 10 µM is -4.8%.

In the case of `CC(C)NC(=O)N1CCc2onc(C(=O)Nc3cccnc3)c2C1`, the cytotoxicity at 10 µM was 4.32%.

As for `Cc1ccc(N2CCCC(c3[nH]ncc3-c3ccccc3)C2)nn1` (configuration not stated), the cytotoxicity at 10 µM worked out at 2.51%.

For `CNc1cccc(C2CCCN(C(=O)c3ccncc3)C2)n1` (configuration not stated), the cytotoxicity at 10 µM was -4.02%.

With `CC(=O)N1CCC(c2nccnc2CNC(=O)c2cc[nH]n2)CC1`, the cytotoxicity at 10 µM was -6.27%.

For `CN1CCN(c2ccncc2S(=O)(=O)N2CCCCC2)CC1`, the cytotoxicity at 10 µM was -6.84%.

Turning to `Cc1ccc(C(=O)N2CCc3ncc(Cn4cccn4)n3CC2)o1`, the cytotoxicity at 10 µM is 2.31%.

With `COCC1CN(Cc2cccnc2OC)Cc2cnn(C)c21` (configuration not stated), the cytotoxicity at 10 µM was 2.69%.

`Clc1snnc1CN1CCCC(Cn2cncn2)C1` (configuration not stated): the cytotoxicity at 10 µM was -7.67%.

Turning to `COC(=O)c1ccc(N(C)C2CCC2)nn1`, the cytotoxicity at 10 µM was 19.8%.

For `O=C1CC(N(C(=O)c2ccc3[nH]c4c(c3c2)CCCC4)C2CC2)C(=O)N1` (configuration not stated), the cytotoxicity at 10 µM was -3.79%.

Take `COc1ccccc1-c1ncc(CN2C[C@@H](N(C)C)[C@H](C(C)C)C2)s1`: the cytotoxicity at 10 µM is -12.3%.

For `CCC(c1ccccc1)N1CCN(C(=O)c2cc(C(N)=O)c[nH]2)CC1` (configuration not stated), the cytotoxicity at 10 µM turned out to be 2.96%.

Take `Cc1noc(C)c1S(=O)(=O)N1CCC(Oc2ccccn2)CC1`: the cytotoxicity at 10 µM amounted to 0.67%.

Turning to `Cn1cc(S(=O)(=O)NC(=O)C2(c3ccccc3)CCC2)cn1`, the cytotoxicity at 10 µM is -6.85%.

Regarding `O=C1CCCC2=Nc3nonc3NC(c3ccccc3Cl)C12` (configuration not stated), the cytotoxicity at 10 µM was 18.5%.

In the case of `c1cc(C2CC2)n2cnc(C3CN(Cc4ccncc4)CCO3)c2c1` (configuration not stated), the cytotoxicity at 10 µM came to 6.59%.

In the case of `Cc1ccc(NS(=O)(=O)c2cccc(C#N)c2)c(CN(C)C)c1`, the cytotoxicity at 10 µM is -4.97%.

Regarding `O=C(CCOc1ccccc1F)N1CCCC1Cn1cccn1` (configuration not stated), the cytotoxicity at 10 µM is -3.71%.

On to `O=C(NCCC1=CCCCC1)Nc1cc(C(F)(F)F)c[nH]c1=O`, for which the cytotoxicity at 10 µM was -8.39%.

`CCCNC(=O)c1c(-n2cnnn2)sc2c1CCC2`: the cytotoxicity at 10 µM was found to be 4.05%.

As for `CNC(=O)c1cccnc1Oc1ccccc1`, the cytotoxicity at 10 µM was 2.84%.

As to `CCc1nnc2n1CCN(Cc1nc(-c3ccoc3)no1)C2`, the cytotoxicity at 10 µM was -4.1%.

Turning to `CN(C)C(=O)c1cn[nH]c1C1CCCN1Cc1nccn1C` (configuration not stated), the cytotoxicity at 10 µM was -1.08%.

`Cc1csc(CN2CC[C@H]3C[C@@H](c4nnc(C)[nH]4)O[C@@H]3C2)n1`: the cytotoxicity at 10 µM came to 1.56%.

On to `CC(O)(CCc1ccccc1)CNC(=O)c1ccsc1` (configuration not stated), for which the cytotoxicity at 10 µM was -1.18%.

As to `CCc1n[nH]c(C2CN(C(=O)CCOCC(F)(F)F)CCO2)n1` (configuration not stated), the cytotoxicity at 10 µM was 10.4%.

For `c1cc(-c2n[nH]cc2-c2ccnc(N3CCCC3)n2)ccn1`, the cytotoxicity at 10 µM was -0.779%.

With `Cc1nccn1CC1CCCN(C(=O)c2cnn(C)c2)C1` (configuration not stated), the cytotoxicity at 10 µM is -6.44%.

Regarding `CCOc1cccc(COC(=O)c2ccc(Cl)cn2)n1`, the cytotoxicity at 10 µM is -3.44%.

Regarding `Cc1cc(C(=O)N2C[C@@H]3CC[C@H]2CN(Cc2ccccn2)C3)nc(C)n1`, the cytotoxicity at 10 µM turned out to be 2.36%.

`COc1ccccc1CC(=O)N1CCC(NCc2ccncc2)CC1`: the cytotoxicity at 10 µM is -9.69%.

On to `O=C(NCCCF)N1CCC(n2ccc(C(F)(F)F)n2)CC1`, for which the cytotoxicity at 10 µM is -5.29%.

As for `N#Cc1ccccc1OCCN1CCC(N2CCNC2=O)CC1`, the cytotoxicity at 10 µM is -8.58%.

As for `O=C(c1ccc2c(c1)OCO2)N1C[C@H](OCC2CC2)[C@H]2COC[C@H]21`, the cytotoxicity at 10 µM was -166%.

For the molecule `CCOC(=O)CNC(=O)c1cccnc1Sc1cc(OC)ccc1OC`, the cytotoxicity at 10 µM is 1.73%.

Consider `O=C(Nc1ccc(F)cc1)C1CCN(Cc2noc(C3CC3)n2)CC1`, for which the cytotoxicity at 10 µM was 4.05%.

Consider `O=C(NCC1(N2CCOCC2)CCSC1)Nc1ccc(F)cc1` (configuration not stated), for which the cytotoxicity at 10 µM was -10.2%.

Take `Cn1c(=O)c2cc(C(=O)NCCOCC(F)(F)F)ccc2n(C)c1=O`: the cytotoxicity at 10 µM is -13.9%.

In the case of `CCn1nc(C)cc1NC(=O)CCn1nc(C)c2ccccc21`, the cytotoxicity at 10 µM was 4.98%.

For the molecule `CS(=O)(=O)CCS(=O)(=O)Cc1cc(Cl)c2c(c1)OCCCO2`, the cytotoxicity at 10 µM was -0.0261%.

As for `CC(=O)N1CCN(C(=O)CCCc2nnc(-c3ccccc3)o2)CC1`, the cytotoxicity at 10 µM was -12.5%.

For the molecule `COc1cc(CNc2cnn(CC(F)F)c2)ccc1O`, the cytotoxicity at 10 µM is 0.553%.

Regarding `Cc1cnn(C(C)C2CC2)c1NC(=O)c1ncccc1O` (configuration not stated), the cytotoxicity at 10 µM came to 7.4%.

For `O=C(c1cccc(Cl)c1)N1CC[C@H]2[C@H]1CCN2CC1CC1`, the cytotoxicity at 10 µM is -75%.

As to `Cc1nc(-c2noc3ccc(C(=O)NCCN4CCOCC4)cc23)co1`, the cytotoxicity at 10 µM was determined as 15%.

For `CO[C@H]1CO[C@@]2(CCCN(C(=O)N(C)C)C2)C1`, the cytotoxicity at 10 µM is -97.4%.

For `Cc1cc(NCc2cccnc2)n2nc(C)cc2n1`, the cytotoxicity at 10 µM was -0.719%.

As to `CC(=O)NCc1nc(CCOc2ccc(Cl)cc2)no1`, the cytotoxicity at 10 µM is -145%.

As to `CC(=O)NCC1CCCN(C(=O)Cc2c(C)noc2C)C1` (configuration not stated), the cytotoxicity at 10 µM amounted to 17.4%.

Regarding `CCOCc1cnc2n1CCN(C(=O)c1ccoc1C)C2C` (configuration not stated), the cytotoxicity at 10 µM was -98.3%.

`Cn1ccnc1CN(CCO)C(=O)c1cnc2ccccc2c1`: the cytotoxicity at 10 µM came to 1.39%.

For `CCc1ncc(C(=O)NCCNc2ccncc2)s1`, the cytotoxicity at 10 µM is -9.7%.

For `O=C(NCCn1ccnc1-c1cc2n(n1)CCNC2)c1ccc(F)cc1`, the cytotoxicity at 10 µM is -16.9%.

As for `Cc1nc(-c2cccnc2)ncc1C(=O)N1CCCCC(N)C1` (configuration not stated), the cytotoxicity at 10 µM worked out at 7.57%.

In the case of `CC(=O)NCC(=O)N1CCc2nc(-c3ccccc3)nc(C)c2CC1`, the cytotoxicity at 10 µM is -2.54%.

Take `CN(C)CCN1CCO[C@H]2CN(C(=O)C3CCOCC3)C[C@H]21`: the cytotoxicity at 10 µM turned out to be 1.58%.

Turning to `CC(O)CN1CCN(Cc2cccc(C(=O)N3CCCCC3)c2)CC1` (configuration not stated), the cytotoxicity at 10 µM is -4.83%.

Regarding `CC(Nc1ccc(Br)cc1)c1nc(C2CC2)no1` (configuration not stated), the cytotoxicity at 10 µM is 6.27%.

As for `Cc1cc(C(=O)N2CCC3(CC2)CN(CCN(C)C)C(=O)O3)nc(C)n1`, the cytotoxicity at 10 µM came to 2.92%.

`NC(=O)c1ccnc(N2CCCC(CO)(Cc3ccccc3)C2)c1` (configuration not stated): the cytotoxicity at 10 µM was determined as 11.6%.

In the case of `NC(=O)CCN(C(=O)CSc1ccc(F)cc1)c1ccc(F)cc1`, the cytotoxicity at 10 µM is -2.17%.
